Experimental data taken from ChEMBL document CHEMBL4052805, “Discovery of novel 4(1H)-quinolone derivatives as potential antiproliferative and apoptosis inducing agents” (Bioorg Med Chem Lett, 2017).
pIC50: −log10 of the molar value. Counter-ions that a name gives are not always drawn. Activity calls are given as the source filed them. The calls are words filed in the database; no cut-off is given here.

Key:
HepG2 [1] = assay: Induction of apoptosis in human HepG2 cells assessed as viable cells at 10 ug/ml after 24 hrs by annexin V-FITC/propidium iodide staining based flow cytometry (reference value: 89.59%); format: functional; conditions: HepG2, 24 h, read-out: Activity
HepG2 [2] = assay: Anticlonogenic activity against human HepG2 cells at 10 uM treated for 24 hrs measured after 6 days by crystal violet staining based assay; format: functional, cell-based
HepG2 [3] = assay: Antiproliferative activity against human HepG2 cells up to 100 uM by CCK-8 assay; format: functional, cell-based; conditions: TDE = time-dependent effect
In short: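 HepG2 cells were seeded and left 24 h, then treated with a range of compound concentrations for 24 h. Viability was read by CCK-8 assay.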

HepG2 [4] = assay: Induction of apoptosis in human HepG2 cells assessed as early apoptotic cells at 10 ug/ml after 24 hrs by annexin V-FITC/propidium iodide staining based flow cytometry (reference value: 6.56%); format: functional
HepG2 [5] = assay: Induction of apoptosis in human HepG2 cells assessed as late apoptotic cells at 10 ug/ml after 24 hrs by annexin V-FITC/propidium iodide staining based flow cytometry (reference value: 3.50%); format: functional
HepG2 [6] = assay: Induction of apoptosis in human HepG2 cells assessed as necrotic cells at 10 ug/ml after 24 hrs by annexin V-FITC/propidium iodide staining based flow cytometry (reference value: 0.36%); format: functional
HepG2 [7] = assay: Induction of apoptosis in human HepG2 cells assessed as viable cells at 20 ug/ml after 24 hrs by annexin V-FITC/propidium iodide staining based flow cytometry (reference value: 89.59%); format: functional; conditions: HepG2, 24 h, read-out: Activity
HepG2 [8] = assay: Induction of apoptosis in human HepG2 cells assessed as early apoptotic cells at 20 ug/ml after 24 hrs by annexin V-FITC/propidium iodide staining based flow cytometry (reference value: 6.56%); format: functional
HepG2 [9] = assay: Induction of apoptosis in human HepG2 cells assessed as late apoptotic cells at 20 ug/ml after 24 hrs by annexin V-FITC/propidium iodide staining based flow cytometry (reference value: 3.50%); format: functional
HepG2 [10] = assay: Induction of apoptosis in human HepG2 cells assessed as necrotic cells at 20 ug/ml after 24 hrs by annexin V-FITC/propidium iodide staining based flow cytometry (reference value: 0.36%); format: functional
HepG2 [11] = assay: Induction of apoptosis in human HepG2 cells after 24 hrs by annexin V-FITC/propidium iodide staining based flow cytometry; format: functional, cell-based
HepG2 [12] = assay: Induction of apoptosis in human HepG2 cells assessed as increase in Bak protein expression at 10 to 20 ug/ml after 24 hrs by Western blot analysis; format: functional, cell-based
HepG2 [13] = assay: Induction of DNA damage in human HepG2 cells assessed as increase in PARP level after 24 hrs by Western blot analysis; format: functional, cell-based
HepG2 [14] = assay: Induction of DNA damage in human HepG2 cells assessed as increase in caspase-3 level after 24 hrs by Western blot analysis; format: functional, cell-based
HepG2 [15] = assay: Cell cycle arrest in human HepG2 cells assessed as accumulation at G2/M phase after 24 hrs by propidium iodide staining based flow cytometry; format: functional
[16] = target: Cellular tumor antigen p53 (Homo sapiens) (UniProt P04637); assay: Activation of p53 (unknown origin) transfected in human HepG2 cells at 4 uM after 24 hrs by dual-luciferase assay relative to control; format: cell-based
Cellular tumor antigen p53 (Homo sapiens), sequence (P04637 whole entry, looked up): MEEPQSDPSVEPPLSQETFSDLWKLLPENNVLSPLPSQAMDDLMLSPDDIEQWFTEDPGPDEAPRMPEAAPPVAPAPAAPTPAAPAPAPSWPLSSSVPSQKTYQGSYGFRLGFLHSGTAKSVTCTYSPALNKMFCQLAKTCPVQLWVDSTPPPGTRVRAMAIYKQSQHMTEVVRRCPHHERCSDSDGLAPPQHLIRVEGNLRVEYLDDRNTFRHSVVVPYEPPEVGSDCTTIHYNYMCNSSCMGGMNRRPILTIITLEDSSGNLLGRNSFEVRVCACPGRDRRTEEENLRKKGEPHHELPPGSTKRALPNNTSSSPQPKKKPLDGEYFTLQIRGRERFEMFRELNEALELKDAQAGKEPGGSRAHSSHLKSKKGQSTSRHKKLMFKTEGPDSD
In short: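 HepG2 cells transfected with the pathway reporter for 24 h, then exposed to 4 μM compound for a further 24 h; reporter activity read by dual-luciferase assay.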

HepG2 [17] = assay: Increase in p53 expression in human HepG2 cells at 10 to 20 ug/ml after 24 hrs by Western blot analysis; format: functional, cell-based
[18] = target: Cellular tumor antigen p53 (Homo sapiens) (UniProt P04637); assay: Activation of p53 in human HepG2 cells assessed as increase in p21 expression at 10 to 20 ug/ml after 24 hrs by Western blot analysis; format: cell-based
HepG2 [19] = assay: Downregulation of cyclin B1 expression in human HepG2 cells after 24 hrs by Western blot analysis; format: functional, cell-based
HepG2 [20] = assay: Downregulation of CDK1 expression in human HepG2 cells after 24 hrs by Western blot analysis; format: functional, cell-based
PC-3 = assay: Cytotoxicity against human PC3 cells assessed as reduction in cell viability after 24 hrs by MTT assay; conditions: PC-3, 24 h
HEp-2 = assay: Cytotoxicity against human Hep2 cells assessed as reduction in cell viability after 24 hrs by MTT assay; conditions: HEp-2, 24 h
MCF7 = assay: Cytotoxicity against human MCF7 cells assessed as reduction in cell viability after 24 hrs by MTT assay; conditions: MCF7, 24 h
HCT-8 = assay: Cytotoxicity against human HCT8 cells assessed as reduction in cell viability after 24 hrs by MTT assay; conditions: HCT-8, 24 h
HeLa = assay: Cytotoxicity against human HeLa cells assessed as reduction in cell viability after 24 hrs by MTT assay
HepG2 [21] = assay: Cytotoxicity against human HepG2 cells assessed as reduction in cell viability after 24 hrs by MTT assay; conditions: HepG2, 24 h
BGC-823 = assay: Cytotoxicity against human BGC823 cells assessed as reduction in cell viability after 24 hrs by MTT assay; conditions: BGC-823, 24 h

Row | Structure (SMILES) | pIC50 (PC-3) | pIC50 (HEp-2) | pIC50 (MCF7) | pIC50 (HCT-8) | pIC50 (HeLa) | pIC50 (HepG2 [21]) | pIC50 (BGC-823) | other results
1 | Cl.NCCCNC(=O)c1cn(CCCc2ccccc2)c2cc(Cl)ccc2c1=O | 5.16 | 5.49 | 5.51 | 5.22 | 5.64 | > 6.00 | 5.49 | viability at 10 µg/mL (HepG2 [1]): 88.5%; Activity (HepG2 [2]): Active; Activity (HepG2 [3]): Tde; Activity (HepG2 [4]): 7.01%; Activity (HepG2 [5]): 3.71%; Activity (HepG2 [6]): 0.75%; viability at 20 µg/mL (HepG2 [7]): 66.3%; Activity (HepG2 [8]): 10.72%; Activity (HepG2 [9]): 18.44%; Activity (HepG2 [10]): 4.5%; Activity (HepG2 [11]): Dose-dependent effect; Activity (HepG2 [12]): Active; Activity (HepG2 [13]): Dose-dependent effect; Activity (HepG2 [14]): Dose-dependent effect; Activity (HepG2 [15]): Dose-dependent effect; fold change (FC) [16]: 1.5; Activity (HepG2 [17]): Active; Activity [18]: Active; Activity (HepG2 [19]): Dose-dependent effect; Activity (HepG2 [20]): Dose-dependent effect
2 | Oc1ccnc2cc(Cl)ccc12 | < 4.30 | < 4.30 | < 4.30 | < 4.30 | < 4.30 | < 4.30 | < 4.30 | 
3 | NCCCNC(=O)c1cn(Cc2ccccc2)c2cc(Cl)ccc2c1=O | 5.04 | 5.08 | 5.30 | 4.84 | 5.34 | 5.27 | 5.17 | 
4 | CCCCn1cc(C(=O)NCCCN)c(=O)c2ccc(Cl)cc21 | 4.92 | 4.66 | 4.90 | 4.65 | 4.82 | 5.28 | 4.78 | 
5 | COc1cccc2c1C(=O)c1c(O)c3c(c(O)c1C2=O)C[C@@](O)(C(=O)CO)C[C@@H]3O[C@H]1C[C@H](N)[C@H](O)[C@H](C)O1 [DOXORUBICIN HYDROCHLORIDE] | > 6.00 | > 6.00 | > 6.00 | > 6.00 | > 6.00 | > 6.00 | > 6.00 | 
6 | C=CCn1cc(C(=O)NCCCN)c(=O)c2ccc(Cl)cc21 | 4.88 | 4.44 | 4.50 | 4.46 | 4.65 | 4.77 | 4.70 | 
7 | CCn1cc(C(=O)NCCCN)c(=O)c2ccc(Cl)cc21 | 4.90 | 4.55 | 4.45 | 4.50 | 4.70 | 4.86 | 4.52 | 
